Results reported in BindingDB's records for doi:10.1021/jm000911j (Universidad De Valencia, 2000).

Target: Acyl carrier protein,/NADH dehydrogenase [ubiquinone] flavoprotein 1, mitochondrial (Bos taurus, UniProt P25708+P52505)
Experiment: Inhibition of NADH oxidase activity.
How it was run: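 Beef-heart submitochondrial particles (sonicated frozen-thawed mitochondria), preactivated with 300 µM NADH, assayed at 22 °C in 50 mM potassium phosphate pH 7.4, 1 mM EDTA (0.28 nM complex I). Aerobic oxidation of 75 µM NADH with no added quinone, followed at 340 nm. Ethanolic compound added cumulatively, 5 min on ice per step, ethanol ≤2%. IC50 is the final concentration giving 50% inhibition.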

Sequence of Acyl carrier protein,/NADH dehydrogenase [ubiquinone] flavoprotein 1, mitochondrial (P25708 21-464 limits assumed, other chains not shown): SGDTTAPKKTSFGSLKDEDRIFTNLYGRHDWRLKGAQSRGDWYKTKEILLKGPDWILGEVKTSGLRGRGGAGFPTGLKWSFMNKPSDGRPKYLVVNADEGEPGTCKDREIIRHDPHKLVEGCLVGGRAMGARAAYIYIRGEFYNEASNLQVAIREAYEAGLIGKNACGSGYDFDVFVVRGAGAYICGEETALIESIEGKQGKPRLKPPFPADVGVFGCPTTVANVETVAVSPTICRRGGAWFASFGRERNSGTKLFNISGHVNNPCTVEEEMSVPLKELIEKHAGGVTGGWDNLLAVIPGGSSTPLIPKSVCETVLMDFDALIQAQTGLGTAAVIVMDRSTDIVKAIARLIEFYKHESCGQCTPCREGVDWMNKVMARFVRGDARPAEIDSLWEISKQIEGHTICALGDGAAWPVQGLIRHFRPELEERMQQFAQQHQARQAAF

IC50 [pM] | Compound
340 | CCCCCCCCCCC(N=O)[C@H]1CC[C@@H]([C@@H]2CC[C@H]([C@H](O)CCCCCCCCCCC(CC3=C[C@H](C)OC3=O)N=O)O2)O1 (some centres not stated) [3-{13-Hydroxy-2-hydroxyimino-13-[5'-(1-hydroxyimino-undecyl)-octahydro-[2,2']bifuranyl-5-yl]-tridecyl}-5-methyl-5H-furan-2-one(4,24-didehydroxy-4,24-dihydroxyliminorolliniastatin-1)]
340 | CCCCCCCCCC[C@H](O)[C@H]1CC[C@H]([C@H]2CC[C@H]([C@H](O)CCCCC(CCCCCCCC3=C[C@H](C)OC3=O)N=O)O2)O1 (some centres not stated) [10-oxime-guanacone]
